{
  "source": "paper PMC5508335",
  "about": "(Journal of Veterinary Internal Medicine, 2017)",
  "molecules": {"B1": {"name": "C1‐INH: human recombinant C1-esterase Inhibitor (protein, UniProt P05155 23-500, looked up)", "Plasma protease C1 inhibitor": "NPNATSSSSQDPESLQDRGEGKVATTVISKMLFVEPILEVSSLPTTNSTTNSATKITANTTDEPTTQPTTEPTTQPTIQPTQPTTQLPTDSPTQPTTGSFCPGPVTLCSDLESHSTEAVLGDALVDFSLKLYHAFSAMKKVETNMAFSPFSIASLLTQVLLGAGENTKTNLESILSYPKDFTCVHQALKGFTTKGVTSVSQIFHSPDLAIRDTFVNASRTLYSSSPRVLSNNSDANLELINTWVAKNTNNKISRLLDSLPSDTRLVLLNAIYLSAKWKTTFDPKKTRMEPFHFKNSVIKVPMMNSKKYPVAHFIDQTLKAKVGQLQLSHNLSLVILVPQNLKHRLEDMEQALSPSVFKAIMEKLEMSKFQPTLLTLPRIKVTTSQDMLSIMEKLEFFDFSYDLNLCGLTEDPDLQVSAMQHQTVLELTETGVEAAAASAISVARTLLVFEVQQPFLFVLWDQQHKFPVFMGRVYDPRA"}},
  "key": {"[1]": {"test_system": "beagles with and without MVMD", "experiment": "Dobutamine stress echocardiography in beagles with mitral valve disease", "assay_type": "in vivo, dog"}, "[2]": {"test_system": "canine osteosarcoma cell lines", "experiment": "Combination with MCT1/4 small molecule inhibitors in canine osteosarcoma cells", "assay_type": "cell-based, dog"}, "[3]": {"test_system": "dogs given PEG before colonoscopy", "experiment": "Anti-emetic before orogastric PEG administration", "assay_type": "in vivo, dog", "procedure,_shortened": "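46 dogs with naturally occurring disease needed PEG bowel cleansing before colonoscopy. They were randomized to one of two anti-emetics given SC 30 minutes before orogastric-tube PEG at 66 ml/kg. PEG was repeated 2 hours later without repeating the anti-emetic. Administration was by or under supervision of blinded authors. Vomiting and regurgitation were recorded after each PEG dose.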"}, "[4]": {"assay_type": "in vivo, cats", "settings": "one 1.87 mg oral dose"}, "[5]": {"test_system": "dogs with idiopathic IMPA", "experiment": "Retrospective outcome of dogs with idiopathic IMPA", "settings": "dog, in vivo"}, "healthy beagles": {"test_system": "healthy beagles", "experiment": "Serum cPLI after high-dose prednisolone in healthy beagles", "assay_type": "in vivo, dog", "settings": "4 mg/kg/day SC for 2 or 3 weeks; six beagles"}, "[6]": {"test_system": "dogs with ventricular tachyarrhythmias", "experiment": "Echocardiogram and 5-minute ECG before and after oral sotalol", "assay_type": "in vivo, dog"}, "[7]": {"test_system": "Dobermans with CHF due to DCM", "experiment": "Randomized placebo-controlled survival trial in Dobermans with CHF due to DCM", "assay_type": "in vivo, dog", "settings": "50 mg twice daily plus standard therapies; 34 dogs; time to cardiac death"}, "[8]": {"test_system": "dogs with gastrointestinal stromal tumors", "experiment": "Retrospective evaluation of toceranib in canine GIST", "assay_type": "in vivo, dog"}, "[9]": {"test_system": "fecal microbiota of healthy dogs", "experiment": "Fecal microbiota qPCR Dysbiosis Index after oral tylosin", "assay_type": "in vivo, dog", "settings": "20 mg/kg q12 hr for 7 days", "procedure,_shortened": "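Ten healthy pet dogs were randomized double-blind to oral test compound at 20 mg/kg (n = 6) or placebo capsule (n = 4), given q12 hr for 7 days. Dogs stayed on their usual diet. Fecal samples were taken on days 0, 7, 10, 21 and 63, and a fecal score (1–7) was recorded daily during dosing.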"}, "[10]": {"test_system": "healthy purpose-bred dogs", "experiment": "Isoglycemic clamp in healthy dogs", "assay_type": "in vivo, dog", "settings": "2.4 nmol/kg SC"}, "[11]": {"test_system": "adrenal cortisol production", "experiment": "ACTH stimulation test, serum cortisol by radioimmunoassay", "assay_type": "in vivo, dog", "settings": "± SEM", "procedure,_shortened": "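Dogs: 5 healthy controls and 10 previously diagnosed with hyperadrenocorticism. Each dog had two ACTH stimulation tests, one with a reference tetracosactrin product (0.04 mL/kg IV) and one with the test ACTH preparation (0.08 mL/kg IV). Blood was drawn just before injection and 60 minutes after. Serum cortisol was measured by validated radioimmunoassay and reported as mean ± SEM.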"}, "canine complement": {"test_system": "canine complement", "assay_type": "biochemical, dog", "settings": "dose curves, at the doses evaluated"}, "[12]": {"settings": "G2 MVMD, DIVEd/Ao less than 2.8"}},
  "data": [
    {"molecule": "CC(CCc1ccc(O)cc1)NCCc1ccc(O)c(O)c1", "note": "(stereo not shown) [dobutamine]", "values": [
      {"measurement": "difference between pre and post stress EF%", "setting": "[1]; G1 control group", "result": "0.25 ± 0.08"},
      {"measurement": "difference between pre and post stress FS%", "setting": "[1]; G1 control group, 5 then 10 μg/kg/minute infusion", "result": "0.44 ± 0.14"},
      {"measurement": "difference between pre and post stress EF%", "setting": "[1]; [12]", "result": "0.30 ± 0.08"},
      {"measurement": "difference between pre and post stress FS%", "setting": "[1]; [12]", "result": "0.49 ± 0.13"},
      {"measurement": "difference between pre and post stress EF%", "setting": "[1]; G3 MVMD, DIVEd/Ao above 2.8", "result": "0.13 ± 0.09"},
      {"measurement": "difference between pre and post stress FS%", "setting": "[1]; G3 MVMD, DIVEd/Ao above 2.8", "result": "0.19 ± 0.14"}
    ]},
    {"molecule": "COc1cccc2c1C(=O)c1c(O)c3c(c(O)c1C2=O)C[C@@](O)(C(=O)CO)C[C@@H]3O[C@H]1C[C@H](N)[C@H](O)[C@H](C)O1", "note": "[doxorubicin]", "values": [
      {"measurement": "activity in the presence of MCT1 and MCT4 small molecule inhibitors", "setting": "[2]", "result": "Synergistic activity"}
    ]},
    {"molecule": "CN(C)C(=N)N=C(N)N", "note": "[metformin]", "values": [
      {"measurement": "activity in the presence of MCT1 and MCT4 small molecule inhibitors", "setting": "[2]", "result": "Synergistic activity"}
    ]},
    {"molecule": "CCN(CC)CCNC(=O)c1cc(Cl)c(N)cc1OC", "note": "[metoclopramide]", "values": [
      {"measurement": "incidence of regurgitation", "setting": "[3]; PEG Dose 1", "result": 52.4, "unit": "%"},
      {"measurement": "incidence of vomiting", "setting": "[3]; PEG Dose 1, anti-emetic SC 30 minutes before", "result": 23.8, "unit": "%"},
      {"measurement": "incidence of regurgitation", "setting": "[3]; PEG Dose 2", "result": 31.6, "unit": "%"},
      {"measurement": "incidence of vomiting", "setting": "[3]; PEG Dose 2", "result": 21.1, "unit": "%"}
    ]},
    {"molecule": "CN1CCN2c3ncccc3Cc3ccccc3C2C1", "note": "(stereo not shown) [mirtazapine]", "values": [
      {"measurement": "AUC, liver disease cats versus AMC cats", "setting": "[4]", "result": "not significantly different"}
    ]},
    {"molecule": "C[C@]12C=CC(=O)C=C1CC[C@@H]1[C@@H]2[C@@H](O)C[C@@]2(C)[C@H]1CC[C@]2(O)C(=O)CO", "note": "[prednisolone]", "values": [
      {"measurement": "dogs relapsed during tapering of medication", "setting": "[5]", "result": "13/23"},
      {"measurement": "median treatment duration", "setting": "[5]", "result": 397, "unit": "days"},
      {"measurement": "serum cPL concentration after versus before treatment", "setting": "healthy beagles", "result": "significantly higher after than before treatment"}
    ]},
    {"molecule": "CC(C)NCC(O)c1ccc(NS(C)(=O)=O)cc1", "note": "(stereo not shown) [sotalol]", "values": [
      {"measurement": "EF, mean percent change ± SD", "setting": "[6]; 2–3 hours post-sotalol", "result": "−13 ± 16", "unit": "%"},
      {"measurement": "FS, mean percent change ± SD", "setting": "[6]; 2–3 hours post-sotalol", "result": "−14 ± 11", "unit": "%"},
      {"measurement": "LVSA, mean percent change ± SD", "setting": "[6]; 2–3 hours post-sotalol", "result": "−10 ± 12", "unit": "%"},
      {"measurement": "heart rate, mean percent change ± SD", "setting": "[6]; 2–3 hours post-sotalol 2.5 ± 0.2 mg/kg PO, n = 27", "result": "−18 ± 16", "unit": "%"}
    ]},
    {"molecule": "CC(=O)S[C@@H]1CC2=CC(=O)CC[C@]2(C)[C@H]2CC[C@@]3(C)[C@@H](CC[C@@]34CCC(=O)O4)[C@H]12", "note": "[spironolactone]", "values": [
      {"measurement": "median survival time", "setting": "[7]", "result": 183, "unit": "days"}
    ]},
    {"molecule": "Cc1[nH]c(/C=C2\\C(=O)Nc3ccc(F)cc32)c(C)c1C(=O)NCCN1CCCC1", "note": "[toceranib]", "values": [
      {"measurement": "dogs experiencing adverse events", "setting": "[8]; 16/28, majority Grade 1 or 2 gastrointestinal toxicities", "result": 57, "unit": "%"},
      {"measurement": "Clinical benefit (CB)", "setting": "[8]; all dogs, 26/28", "result": 93, "unit": "%"},
      {"measurement": "Clinical benefit (CB)", "setting": "[8]; dogs with gross disease, 5/7", "result": 71, "unit": "%"},
      {"measurement": "Clinical benefit (CB)", "setting": "[8]; dogs with microscopic disease", "result": "21/21"}
    ]},
    {"molecule": "CC[C@H]1OC(=O)C[C@@H](O)[C@H](C)[C@@H](O[C@@H]2O[C@H](C)[C@@H](O[C@H]3C[C@@](C)(O)[C@@H](O)[C@H](C)O3)[C@H](N(C)C)[C@H]2O)[C@@H](CC=O)C[C@@H](C)C(=O)/C=C/C(C)=C/[C@@H]1CO[C@@H]1O[C@H](C)[C@@H](O)[C@@H](OC)[C@H]1OC", "note": "[tylosin]", "values": [
      {"measurement": "development of diarrhea", "setting": "[9]", "result": "None of the dogs in either group developed diarrhea"},
      {"measurement": "Dysbiosis Index, median", "setting": "[9]; day 7, 6 dogs, day 0 −6.5", "result": 2.9}
    ]},
    {"molecule": "Insulin glargine [Toujeo]", "values": [
      {"measurement": "dogs with peakless time-action profile", "setting": "[10]", "result": "4/8"},
      {"measurement": "duration of action, median", "setting": "[10]", "result": 16.3, "unit": "h"},
      {"measurement": "peak of action, median", "setting": "[10]", "result": 6.3, "unit": "h"},
      {"measurement": "Median onset of action", "setting": "[10]; 8 healthy dogs", "result": 4.0, "unit": "h"}
    ]},
    {"molecule": "corticotropin (SYSMEHFRWGKPVGKKRRPVKVYPNGAEDESAEAFPLEF; Corticotropin; UniProt P01189 138-176, looked up) [Acthelea]", "values": [
      {"measurement": "post-ACTH serum cortisol", "setting": "[11]; control group, 5 healthy dogs, 60 minute post IV", "result": "9.00 ± 0.71", "unit": "µg/dL"},
      {"measurement": "after ACTH serum cortisol", "setting": "[11]; treated group, 10 dogs with hyperadrenocorticism on trilostano", "result": "7.90 ± 2.1", "unit": "µg/dL"}
    ]},
    {"molecule": "B1", "values": [
      {"measurement": "inhibition of canine complement-mediated hemolysis", "setting": "canine complement", "result": "dose‐dependent inhibition"}
    ]}
  ]
}
